Consider 3 molecules from publication PMC5270551 (Biochemistry, 2015).

The test system of data set [1] is Acinetobacter baumannii 17978. It counts as cell-based.
In data set [2] the test system is E. coli ATCC 25922. In words: Morphology imaging by phase-contrast microscopy and SEM. It counts as cell-based, Escherichia coli. Particulars: for cells elongated (length 5 μm or greater) / cells exhibiting blebs: 1 × 10^8 CFU/mL, mid-log, 1 h 37 °C.
The test system of data set [3] is Klebsiella pneumoniae 13883. In words: Morphology imaging of Gram-negative bacteria. It counts as cell-based. The settings on record: 20 μM peptide, 1 × 10^8 CFU/mL, mid-log, 1 h 37 °C. In a few lines: (§1)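 Mid-log bacteria at 1 × 10^8 CFU/mL were exposed to test peptide (20 μM; 40 μM for P. aeruginosa) for 1 h at 37 °C in 10 mM sodium phosphate buffer, pH 7.4, with 1% v/v TSB, then imaged by microscopy for morphology.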

The subject of the next data set is E. coli K-12. Kind of data set: Morphology imaging of Gram-negative bacteria. It counts as cell-based, Escherichia coli. The settings on record: 20 μM peptide, 1 × 10^8 CFU/mL, mid-log, 1 h 37 °C. In a few lines: as §1
Data set [4] has as its system E. coli ATCC 25922. It counts as cell-based, Escherichia coli. The settings on record: for log-reduction in CFU/mL: 4 μM peptide.
For data set [5] the following is noted: cited from earlier work.
The test system of data set [6] is Pseudomonas aeruginosa PAO1. It counts as cell-based.
Another data set concerns E. coli cyto-GFP. It counts as cell-based, Escherichia coli. The method in brief: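 An E. coli strain carrying cytoplasmic GFP, in mid-log or stationary phase, was exposed to test peptide across 0–80 μM. Cell length and mean GFP fluorescence intensity (arbitrary units) were taken from fluorescence images, and untreated and treated means were compared by Student's t-test.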

Another data set has as its system E. coli CFT073. Kind of data set: Morphology imaging of Gram-negative bacteria. It counts as cell-based, Escherichia coli. The settings on record: 20 μM HD5ox, 1 × 10^8 CFU/mL, mid-log, 1 h 37 °C; R-HD5ox Figure S19. In a few lines: as §1

Like-named read-outs stand apart in the source and are kept apart here. Where a SMILES comes first, the peptide text is derived from it. Bridges are numbered along the chain shown (N, C = ends).

In the case of `CC[C@H](C)[C@@H]1NC(=O)[C@H](CCC(=O)O)NC(=O)[C@@H]2CSSC[C@@H]3NC(=O)[C@H](Cc4ccc(O)cc4)NC(=O)[C@@H](NC(=O)[C@@H](NC(=O)[C@H](C)N)[C@@H](C)O)CSSC[C@@H](C(=O)N[C@@H](CCCNC(=N)N)C(=O)O)NC(=O)[C@H](CSSC[C@H](NC(=O)[C@H](CCCNC(=N)N)NC(=O)CNC(=O)[C@H]([C@@H](C)O)NC(=O)[C@H](CCCNC(=N)N)NC3=O)C(=O)N[C@@H](C)C(=O)N[C@@H]([C@@H](C)O)C(=O)N[C@@H](CCCNC(=N)N)C(=O)N[C@@H](CCC(=O)O)C(=O)N[C@@H](CO)C(=O)N[C@@H](CC(C)C)C(=O)N[C@@H](CO)C(=O)NCC(=O)N[C@@H](C(C)C)C(=O)N2)NC(=O)[C@H](CC(C)C)NC(=O)[C@H](CCCNC(=N)N)NC(=O)[C@H](Cc2ccc(O)cc2)NC(=O)[C@H](CC(C)C)NC(=O)[C@H](CCCNC(=N)N)NC(=O)CNC(=O)[C@H](CO)NC1=O` [HD5ox] (H-ATCYCRTGRCATRESLSGVCEISGRLYRLCCR-OH; disulfide 3-31, 5-20, 10-30 (inferred); N-terminus and C-terminus assumed), the bacterial morphology entry is “bleb formation, elongation, and clumping” in [1] (20 μM peptide, 1 × 10^8 CFU/mL, mid-log, 1 h 37 °C); “bleb formation, elongation, and clumping” in data set [3]; “bleb formation, elongation, and clumping” in the data set on E. coli K-12; “bleb formation, elongation, and clumping” in [6] (40 μM peptide, 1 × 10^8 CFU/mL, mid-log, 1 h 37 °C); “bleb formation, elongation, and clumping” with E. coli CFT073. Also, in data set [1] (17978, 1 h), the “HD5ox concentration at which blebs were displayed” value was found to be 10 µM. For the same molecule, the “cells elongated (length 5 μm or greater)” value in the data set on E. coli ATCC 25922 [2] (20 μM peptide, n = 212 cells) is 2%; in the data set with E. coli ATCC 25922 [2] (≥40 μM peptide, n = 203 cells), at least 4%. Further, the cells exhibiting blebs in the data set on E. coli ATCC 25922 [2] (20 μM peptide, n = 212 cells) was ~ 17%; in the data set with E. coli ATCC 25922 [2] (≥40 μM peptide, n = 203 cells), ~ 30%. In addition, the “bacterial morphology with NaCl” value with E. coli ATCC 25922 [2] (40 μM peptide co-treated with 200 mM NaCl) is reported as “smooth morphology similar to that of the untreated control”. Besides, in the data set on E. coli ATCC 25922 [2] (2 and 4 μM peptide, mid-log phase, 1 × 10^6 CFU/mL, standard AMA conditions), the “bacterial morphology (phase-contrast)” value is listed as “formation of large bulges”. Further, the entries for the “log-reduction in CFU/mL” value with E. coli ATCC 25922 [4] (mid-log phase E. coli) and with E. coli ATCC 25922 [4] (stationary phase E. coli) were ~ 4 fold log-reduction in CFU/mL and ~ 2 fold log-reduction in CFU/mL, respectively. Also, the “log reduction in CFU/mL” value in the data set with E. coli ATCC 25922 [4] (40 μM peptide, modified AMA conditions, 1 × 10^8 CFU/mL) is on record as “≈ 2 fold log reduction in CFU/mL”. The “antibacterial activity in presence of Zn(II)” value in the data set with E. coli ATCC 25922 [4] (2:1 Zn(II):HD5ox molar ratio) is reported as “loss of antibacterial activity”. Further, the “HD5ox activity in presence of divalent cations” value with E. coli ATCC 25922 [4] (Ca(II), Mg(II) and Zn(II) added) is listed as “blocked HD5ox activity”. In addition, in the data set with E. coli ATCC 25922 [4] (E. coli ATCC 25922, 1 × 10^6 CFU/mL, n = 3 (Figure 9C)), the “lethal dose for 99.99% killing, LD99.99” value turned out to be 8 µM. For the same molecule, the “oligomeric form at neutral pH” value in data set [5] is listed as “tetramers”. Further, the “HD5ox concentration at which blebs were observed (only at this concentration)” value in [6] (PAO1, 1 h) worked out at 40 µM. Moreover, the “mean cell length after treatment” value with E. coli cyto-GFP (mid-log phase, increasing HD5ox (0–80 μM), from 2.8 ± 0.8 μm without peptide) stood at 3.4 ± 1.0 μm; with E. coli cyto-GFP (stationary phase, from 3.0 ± 0.8 μm without peptide) it was 2.9 ± 0.7 μm. The “mean GFP fluorescence intensity after treatment” value worked out at 93 ± 47 units in the data set on E. coli cyto-GFP (mid-log phase, increasing HD5ox (0–80 μM), from 155 ± 48 units without peptide) and 139 ± 53 units with E. coli cyto-GFP (stationary phase, from 112 ± 38 units without peptide).

B1: HD5-TE: Linear form of human α-defensin 5 (iodoacetamide-capped) (peptide, UniProt Q01523 20-94, looked up)
Defensin alpha 5: ESLQERADEATTQKQSGEDNQDLAISFAGNGLSALRTSGSQARATCYCRTGRCATRESLSGVCEISGRLYRLCCR
modifications: Defensin-5 cysteines carbamidomethylated
B1: the “log reduction of CFU/mL” value with E. coli ATCC 25922 [4] (16 μM peptide) was 2 fold log reduction of CFU/mL.

B2: R-HD5[R9K]: rhodamine-HD5 conjugate, fluorophore positioned at R9K mutation site (conjugate, UniProt Q01523 20-94, looked up, variant R9K)
Defensin alpha 5: ESLQERADEATTQKQSGEDNQDLAISFAGNGLSALRTSGSQARATCYCRTGKCATRESLSGVCEISGRLYRLCCR
modifications: Defensin-5 rhodamine label at K9
For B2, the “antimicrobial activity against E. coli (in words)” value in the data set on E. coli ATCC 25922 [4] (AMA assay) is “active against E. coli”.
